The source of these data is ChEMBL document CHEMBL3259701, “Siderophore receptor-mediated uptake of lactivicin analogues in gram-negative bacteria” (J Med Chem, 2014).

Assay [1] has as its system Escherichia coli. The assay is described as follows: Antibacterial activity against Escherichia coli DH5alpha harboring pUCP26 empty vector by CLSI broth microdilution method. The format is functional. To be noted: DH5[alpha].
Assay [2] relates to Escherichia coli. The assay is described as follows: Antibacterial activity against Escherichia coli DH5alpha expressing beta-lactamase KPC-3 by CLSI broth microdilution method. In kind it is functional. To be noted: DH5[alpha].
For assay [3], the system named is Escherichia coli. As to the kind of experiment: Antibacterial activity against Escherichia coli DH5alpha expressing beta-lactamase VIM-2 by CLSI broth microdilution method. In kind it is functional. To be noted: DH5[alpha].
Assay [4] has as its system Escherichia coli. As to the kind of experiment: Antibacterial activity against Escherichia coli DH5alpha expressing beta-lactamase TEM-24 by CLSI broth microdilution method. The format is functional. To be noted: DH5[alpha].
Assay [5] relates to Escherichia coli. The assay is described as follows: Antibacterial activity against Escherichia coli DH5alpha expressing beta-lactamase CTX-M-15 by CLSI broth microdilution method. The format is functional. As to conditions: DH5[alpha].
Assay [6] concerns Escherichia coli. The assay is described as follows: Antibacterial activity against Escherichia coli DH5alpha expressing beta-lactamase OXA-24/40 by CLSI broth microdilution method. The format is functional. As to conditions: DH5[alpha].
Assay [7] deals with Escherichia coli. As to the kind of experiment: Antibacterial activity against Escherichia coli DH5alpha expressing beta-lactamase TEM-1 by CLSI broth microdilution method. The format is functional. As to conditions: DH5[alpha].
For assay [8], the system named is Escherichia coli. The assay is described as follows: Antibacterial activity against Escherichia coli DH5alpha expressing beta-lactamase NDM-1 by CLSI broth microdilution method. In kind it is functional. To be noted: DH5[alpha].
Assay [9] deals with Escherichia coli. The assay is described as follows: Antibacterial activity against Escherichia coli DH5alpha expressing beta-lactamase SHV-5 by CLSI broth microdilution method. The format is functional. To be noted: DH5[alpha].
The subject of assay [10] is Escherichia coli. As to the kind of experiment: Antibacterial activity against Escherichia coli DH5alpha expressing beta-lactamase OXA-58 by CLSI broth microdilution method. The format is functional. To be noted: DH5[alpha].
Assay [11] has as its system Escherichia coli. The assay is described as follows: Antibacterial activity against Escherichia coli DH5alpha expressing beta-lactamase SHV-12 by CLSI broth microdilution method. In kind it is functional. As to conditions: DH5[alpha].
Assay [12] deals with Escherichia coli. The assay is described as follows: Antibacterial activity against Escherichia coli DH5alpha by CLSI broth microdilution method. The format is functional. To be noted: DH5[alpha].
Assay [13] has as its system Klebsiella pneumoniae. The assay is described as follows: Antibacterial activity against Klebsiella pneumoniae KP-3700 by CLSI broth microdilution method. The format is functional.
Assay [14] can be described thus: Displacement of fluorescent Bocillin FL from Pseudomonas aeruginosa PBP1b.
The subject of assay [15] is Pseudomonas aeruginosa. The assay is described as follows: Antibacterial activity against Pseudomonas aeruginosa PAO1 by CLSI broth microdilution method. The format is functional.
Assay [16] concerns Escherichia coli. The assay is described as follows: Ratio of MIC for Escherichia coli DH5alpha expressing beta-lactamase OXA-24/40 to MIC for Escherichia coli DH5alpha harboring pUCP26 empty vector. The format is functional, DH5[alpha]. The method, boiled down: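 Isogenic E. coli panel in which each strain was engineered to express a single common β-lactamase. MIC for the OXA-24/40 strain was divided by the MIC for the empty-vector control strain. MICs were obtained by CLSI broth microdilution.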

Assay [17] addresses Penicillin-binding protein 1A (Pseudomonas aeruginosa PAO1, UniProt Q07806). As to the kind of experiment: Displacement of fluorescent Bocillin FL from N-terminal His tagged Pseudomonas aeruginosa PAO1 PBP1a (residues 36 to 822) expressed in Escherichia coli BL21 (Gold cells).
Assay [18] can be described thus: Displacement of fluorescent Bocillin FL from Pseudomonas aeruginosa PBP2.
The nature of assay [19]: Displacement of fluorescent Bocillin FL from Pseudomonas aeruginosa PBP3.
Assay [20] has as its system Pseudomonas aeruginosa. As to the kind of experiment: Antibacterial activity against Pseudomonas aeruginosa 1091-05 by CLSI broth microdilution method. The format is functional.
The test system of assay [21] is Acinetobacter baumannii. As to the kind of experiment: Antibacterial activity against Acinetobacter baumannii AB-3167 by CLSI broth microdilution method. The format is functional.
For assay [22], the system named is Escherichia coli. As to the kind of experiment: Antibacterial activity against Escherichia coli EC-28 by CLSI broth microdilution method. The format is functional.

Values after ≈ are worked out from the molar mass of the structure shown.

Penicillin-binding protein 1A, sequence (Q07806 whole entry, the tested form may be a part): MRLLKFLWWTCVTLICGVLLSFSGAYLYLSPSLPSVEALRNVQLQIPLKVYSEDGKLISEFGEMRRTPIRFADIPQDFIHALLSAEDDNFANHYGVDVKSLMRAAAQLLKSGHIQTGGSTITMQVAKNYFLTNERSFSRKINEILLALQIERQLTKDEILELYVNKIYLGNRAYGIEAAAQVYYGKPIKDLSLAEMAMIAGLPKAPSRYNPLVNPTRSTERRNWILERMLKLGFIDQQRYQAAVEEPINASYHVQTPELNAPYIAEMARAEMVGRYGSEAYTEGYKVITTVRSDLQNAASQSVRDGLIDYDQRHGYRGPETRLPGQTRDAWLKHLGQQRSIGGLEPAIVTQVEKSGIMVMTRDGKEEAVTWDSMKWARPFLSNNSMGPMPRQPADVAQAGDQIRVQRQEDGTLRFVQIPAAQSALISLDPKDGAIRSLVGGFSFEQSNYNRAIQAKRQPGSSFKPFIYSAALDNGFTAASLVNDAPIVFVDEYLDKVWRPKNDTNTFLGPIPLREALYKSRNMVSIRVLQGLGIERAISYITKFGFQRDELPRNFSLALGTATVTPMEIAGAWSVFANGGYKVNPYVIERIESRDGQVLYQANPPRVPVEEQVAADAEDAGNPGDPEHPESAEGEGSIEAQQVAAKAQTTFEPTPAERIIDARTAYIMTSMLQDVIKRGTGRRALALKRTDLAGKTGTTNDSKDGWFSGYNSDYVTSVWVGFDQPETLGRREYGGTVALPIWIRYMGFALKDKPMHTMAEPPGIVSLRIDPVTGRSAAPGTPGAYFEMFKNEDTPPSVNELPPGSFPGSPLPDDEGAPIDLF

With `CC1(C)[C@H](NC(=O)/C(=N\OCc2cc(=O)c(O)cn2O)c2csc(N)n2)C(=O)N1OS(=O)(=O)O`, the minimal inhibitory concentration (MIC) was 0.125 mg/L (≈ 0.241 µM) in assay [1]; 0.125 mg/L (≈ 0.241 µM) in assay [2]; 0.03 mg/L (≈ 0.0579 µM) in assay [3]; over 64 mg/L in assay [4]; 1 mg/L (≈ 1.93 µM) in assay [5]; 0.125 mg/L (≈ 0.241 µM) in [6]. Also, the minimal inhibitory concentration (MIC) is 0.03 mg/L (≈ 0.0579 µM) in assay [7]; 0.06 mg/L (≈ 0.116 µM) in [8]; over 64 mg/L in assay [9]; 0.125 mg/L (≈ 0.241 µM) in [10]; over 64 mg/L in [11]; 0.125 mg/L (≈ 0.241 µM) in [12].

As to `CC(C)(O/N=C(\C(=O)N[C@H]1CON(C2(C(=O)O)CCC(=O)O2)C1=O)c1csc(N)n1)C(=O)O` (some centres undefined), the minimal inhibitory concentration (MIC) turned out to be 4 mg/L (≈ 8.24 µM) in assay [13]; 0.25 mg/L (≈ 0.515 µM) in [1]; 0.5 mg/L (≈ 1.03 µM) in assay [2]; 0.25 mg/L (≈ 0.515 µM) in assay [3]; 0.5 mg/L (≈ 1.03 µM) in assay [4]; 0.5 mg/L (≈ 1.03 µM) in assay [5]. The minimal inhibitory concentration (MIC) in assay [15] came to 32 mg/L (≈ 65.9 µM); in assay [6], 1 mg/L (≈ 2.06 µM); in assay [7], 0.25 mg/L (≈ 0.515 µM); in assay [20] it was 32 mg/L (≈ 65.9 µM); in assay [8], 0.5 mg/L (≈ 1.03 µM); in [9], 0.5 mg/L (≈ 1.03 µM). In addition, the minimum inhibitory concentration (MIC) in assay [10] is 0.25 mg/L (≈ 0.515 µM); in [21], 32 mg/L (≈ 65.9 µM); in assay [11], 0.25 mg/L (≈ 0.515 µM); in [12] it was 0.25 mg/L (≈ 0.515 µM). The IC50 turned out to be 1.23 µM in assay [14], 0.046 µM in [17], 33.3 µM in assay [18] and 0.092 µM in [19]. Besides, in assay [16], the Ratio was 4.

In the case of `Nc1nc(/C(=N/OCc2cc(=O)c(O)cn2O)C(=O)N[C@H]2CON(C3(C(=O)O)CCC(=O)O3)C2=O)cs1` (some centres undefined), the minimum inhibitory concentration (MIC) in [13] was determined as 32 mg/L (≈ 59.4 µM); in assay [1], 0.5 mg/L (≈ 0.929 µM); in assay [2], 1 mg/L (≈ 1.86 µM); in [3], 0.5 mg/L (≈ 0.929 µM); in [4], 4 mg/L (≈ 7.43 µM); in assay [5] it was 4 mg/L (≈ 7.43 µM). The minimal inhibitory concentration (MIC) in assay [15] is 8 mg/L (≈ 14.9 µM); in assay [6], 1 mg/L (≈ 1.86 µM); in [22] it was 2 mg/L (≈ 3.71 µM); in [7], 1 mg/L (≈ 1.86 µM); in assay [20], 4 mg/L (≈ 7.43 µM); in assay [8] it was 1 mg/L (≈ 1.86 µM). Further, the minimum inhibitory concentration (MIC) in assay [9] is 32 mg/L (≈ 59.4 µM); in assay [10], 1 mg/L (≈ 1.86 µM); in assay [21], 0.5 mg/L (≈ 0.929 µM); in assay [11], 16 mg/L (≈ 29.7 µM); in assay [12], 1 mg/L (≈ 1.86 µM). Further, the IC50 in assay [14] came out at 2.46 µM; in assay [17], 0.046 µM; in [18], 22.2 µM; in assay [19], 0.14 µM.

`CC(C)(O/N=C(\C(=O)N[C@H]1CON(C2(C(=O)O)C[C@@H](NC(=O)OCc3ccccc3)C(=O)O2)C1=O)c1csc(N)n1)C(=O)O` (some centres undefined): the minimum inhibitory concentration (MIC) in assay [13], in assay [15], in assay [22], in assay [20] and in assay [21] was over 64 mg/L in each case. The values for the IC50 in assay [14], in assay [17] and in assay [18] were 2.44 µM, 0.11 µM and 47.1 µM, respectively.

For the compound `CC(C)(O/N=C(\C(=O)N[C@H]1CON(C2(C(=O)O)C[C@H](NC(=O)OCc3ccccc3)C(=O)O2)C1=O)c1csc(N)n1)C(=O)O` (some centres undefined), the minimal inhibitory concentration (MIC) in assay [13], in assay [15], in assay [22], in assay [20] and in assay [21] was over 64 mg/L each time. Moreover, the half-inhibitory concentration (IC50) in assay [14] was found to be 1.74 µM; in assay [17], 0.065 µM; in [18], 33.3 µM.

Consider `CC(C)(O/N=C(\C(=O)N[C@H]1CON(C2(C(=O)O)C[C@@H](NC(=O)c3cc(=O)c(O)cn3O)C(=O)O2)C1=O)c1csc(N)n1)C(=O)O` (some centres undefined), for which the MIC turned out to be 16 mg/L (≈ 24.5 µM) in [13]; 16 mg/L (≈ 24.5 µM) in assay [15]; 1 mg/L (≈ 1.53 µM) in assay [22]; 2 mg/L (≈ 3.06 µM) in assay [20]; 0.5 mg/L (≈ 0.765 µM) in assay [21]. Also, the IC50 in assay [14] is 0.82 µM; in assay [17], 0.046 µM; in [18], 6.41 µM; in assay [19], 0.065 µM.

Consider `CC(C)(O/N=C(\C(=O)N[C@H]1CON(C2(C(=O)O)C[C@H](NC(=O)c3cc(=O)c(O)cn3O)C(=O)O2)C1=O)c1csc(N)n1)C(=O)O` (some centres undefined), for which the minimal inhibitory concentration (MIC) in [13] came to 8 mg/L (≈ 12.2 µM); in assay [15] it was 2 mg/L (≈ 3.06 µM); in assay [22], 1 mg/L (≈ 1.53 µM); in assay [20] it was 64 mg/L (≈ 97.9 µM); in [21], 0.5 mg/L (≈ 0.765 µM). Besides, the IC50 in assay [14] is 0.82 µM; in [17], 0.046 µM; in [18] it was 3.7 µM; in [19] it was 0.092 µM.

Consider `CC[C@H](O)Cn1c(-c2cc(=O)c(O)c[nH]2)nn(S(=O)(=O)[N-]C(=O)N2C[C@H](NC(=O)/C(=N\OC(C)(C)C(=O)[O-])c3csc(N)n3)C2=O)c1=O.[Na+].[Na+]`, for which the minimum inhibitory concentration (MIC) in assay [1] came out at 0.125 mg/L; in assay [2], 0.06 mg/L; in [3], 0.015 mg/L; in assay [4], 0.125 mg/L; in [5], 0.25 mg/L; in [6], 0.25 mg/L. Besides, the MIC in [7] turned out to be 0.03 mg/L; in assay [8] it was 0.03 mg/L; in assay [9], 0.5 mg/L; in assay [10], 0.125 mg/L; in assay [11], 0.25 mg/L; in assay [12], 0.125 mg/L.

Regarding `CC1(C)S[C@@H]2[C@H](NC(=O)[C@H](N)c3ccccc3)C(=O)N2[C@H]1C(=O)O` [AMPICILLIN], the minimum inhibitory concentration (MIC) in assay [2] is 64 mg/L (≈ 183 µM); in assay [3], over 64 mg/L; in assay [4], over 64 mg/L; in [5], over 64 mg/L; in assay [6], 32 mg/L (≈ 91.6 µM); in assay [7], over 64 mg/L. Also, the minimum inhibitory concentration (MIC) in [8], in assay [9], in assay [10] and in assay [11] was over 64 mg/L in each case.

On to `C[C@H]1[C@H](NC(=O)/C(=N\OC(C)(C)C(=O)O)c2csc(N)n2)C(=O)N1S(=O)(=O)O` [AZTREONAM], for which the IC50 was 2.87 µM in assay [14], 3.34 µM in assay [17], over 300 µM in assay [18] and 0.008 µM in [19].
